Screening data: PubChem, The Scripps Research Institute Molecular Screening Center
Sampled rows, rich in hits. Any-hit rate of the full collection: about 1.8%.
LEDGF integ inh: blocks HIV-1 LEDGF/p75-dependent DNA integration; 370,000 compounds, 0.64% hits; TR-FRET IN-LEDGF/p75 DNA integration, Eu/Cy5; inhibition, % at 3.7 µM; AID 743269;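 active = inhibition above the screen-wide mean plus 3 SD, cut at about 13% in these data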;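 note: signal is the Cy5 over europium emission ratio at 671 and 618 nm; 0% = plate median of compound wells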
HCV core dimer: blocks dimerization of HCV core protein; AID 1899; TR-FRET GST/Flag-core106 dimerization, 1536-well; inhibition, % at 5 µM; 300,000 compounds, 0.33% hits;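 active = inhibition above the mean of all tested compounds plus 3 SD, set per screening campaign, cut at about 45% in these data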
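assay system = GST-tagged and Flag-tagged HCV core protein residues 1-106 | controls = unlabelled core106 and no-GST-core106 wells | incubation = compound-protein-antibody incubation 4 h at 22.5 °C | probe or stimulus = Eu donor and XL665 acceptor anti-tag antibodies | read-out = % inhibition based on acceptor/donor emission ratio | signal = TR-FRET 671 and 617 nm emission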
MBD2 DNA inh: blocks human MBD2 binding to methylated DNA. TR-FRET, MBD2 binding to methylated oligonucleotide. inhibition, % at 4.4 µM. 370,000 compounds, 0.31% hits. AID 686964; in the data active = inhibition above about 13%
TDP2 inh: blocks human TDP2 phosphodiesterase activity | recombinant TDP2, T5PNP hydrolysis, p-nitrophenol absorbance 415 nm | inhibition, % at 12.8 µM | O95551 | 370,000 compounds, 0.34% hits | AID 720702;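 active = inhibition above the mean of all tested compounds plus 3 SD, set per campaign, cut at about 25% in these data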;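 note: 0% = DMSO with enzyme and 100% = buffer with substrate but no TDP2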
Target sequence (O95551 whole entry, looked up): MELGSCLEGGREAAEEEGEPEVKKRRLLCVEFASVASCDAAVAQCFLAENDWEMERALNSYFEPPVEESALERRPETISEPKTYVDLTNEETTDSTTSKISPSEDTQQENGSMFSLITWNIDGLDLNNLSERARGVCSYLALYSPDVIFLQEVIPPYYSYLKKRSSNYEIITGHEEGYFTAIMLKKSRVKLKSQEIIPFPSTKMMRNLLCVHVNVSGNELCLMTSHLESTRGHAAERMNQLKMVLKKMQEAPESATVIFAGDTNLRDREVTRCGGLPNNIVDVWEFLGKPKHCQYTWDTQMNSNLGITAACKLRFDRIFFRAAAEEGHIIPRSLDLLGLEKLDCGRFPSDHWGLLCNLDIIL
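Test system: human TDP2 enzyme; Input: 120 nM TDP2 per well; Buffer or medium: Mg2+-containing Tris-HCl buffer, pH 7.5; Reagent: 5 mM T5PNP; Dosing: 12.8 µM single point, 1% DMSO; Incubation: reaction 2 h, 37 °C; Detection: p-Nitrophenol epi absorbance; Read-out: % inhibition relative to enzyme-containing and enzyme-free wells; Replicates: single well per compound.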
UHRF1 MBD2 ctr: blocks human UHRF1 binding to methylated DNA. Q96T88. UHRF1 binding to methylated oligo, TR-FRET. inhibition, % at 4.4 µM. 370,000 compounds, 0.75% hits. AID 687016; in the data active = inhibition above about 21%;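 note: UHRF1 SRA domain binding a hemimethylated CpG hairpin DNA probe; 0% = median of test compound wells and 100% = reference inhibitor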
UHRF1 DNA bind: inhibits human UHRF1 binding to methylated oligonucleotide, MBD2 counter-screen. AID 720530. shares compounds with MBD2 DNA inh. inhibition, % at 4.4 µM. 1,000 compounds, 25% hits. TR-FRET; in the data active = inhibition above about 21%;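 note: UHRF1 SRA domain binding a labeled hemimethylated CpG hairpin DNA; 0% = vehicle only and 100% = reference inhibitor with vehicle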
MBD2 confirm: MBD2-DBD methyl-DNA binding inhibition, TR-FRET confirmation; shares compounds with MBD2 DNA inh; TR-FRET MBD2-DBD binding to methylated oligonucleotide; inhibition, % at 4.4 µM; 1,000 compounds, 26% hits; AID 720531
TDP2 confirm: confirmation of human TDP2 inhibitors | inhibition, % at 12.8 µM | recombinant human TDP2, absorbance read-out | 1,100 compounds, 22% hits | AID 743263 | shares compounds with TDP2 inh; in the data active = inhibition above about 25%;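 note: 0% = vehicle with enzyme and 100% = no enzyme buffer only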
IN multimer act: counter-screen for LEDGF/p75 integration inhibitors: HIV-1 integrase multimerization activators | shares compounds with LEDGF integ inh | TR-FRET HIV-1 integrase multimerization, biochemical | activation, % at 7.7 µM | AID 1053131 | 2,000 compounds, 17% hits; in the data active = activation above about 8.9%
TR-FRET interf: optically interferes with TR-FRET readout in LEDGF counter-screen; 2,000 tested, under 10 active; AID 1053135; shares compounds with LEDGF integ inh; TR-FRET optical interference counterscreen, HIV-1 IN multimerization; inhibition, % at 7.7 µM;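 active = inhibition above the mean over all tested compounds plus 3 SD, which no compound reached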;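 note: 0% = integrase with antibodies and DMSO and 100% = antibodies without integrase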
IN-LEDGF confirm: confirmation of HIV-1 LEDGF/p75-dependent integration inhibitors; AID 1053136; TR-FRET LEDGF/p75-dependent HIV-1 integration, biochemical; shares compounds with LEDGF integ inh; 2,000 compounds, 36% hits; inhibition, % at 3.7 µM
* marks the source's active call; other numbers are inactive results; . = no result shown. Cut-off read from the data, not from the text of the source, unless noted: active = inhibition above about 14%; inactive = the rest.

SMILES	LEDGF integ inh	HCV core dimer	MBD2 DNA inh	TDP2 inh	UHRF1 MBD2 ctr	UHRF1 DNA bind	MBD2 confirm	TDP2 confirm	others
CN(C)C1C(=O)C(C(N)=O)=C(O)C2(O)C(=O)C3=C(O)c4c(O)cccc4C(C)(O)C3C(O)C12 (centres undefined)	53*	-9	31*	11	71*	9	13	.	IN multimer act=21*;TR-FRET interf=-73;IN-LEDGF confirm=23*
O=C1NC(=O)N(Cc2ccco2)C(=O)/C1=C/C=C/c1ccco1	92*	21	74*	1	100*	55*	30*	.	IN multimer act=7;TR-FRET interf=-24;IN-LEDGF confirm=56*
Cc1cc(/C=C2\C(=O)NC(=O)N(c3ccc(Cl)cc3)C2=O)c(C)n1-c1sc2c(c1C#N)CCCC2	7	47*	9	-12	19	.	.	.
O=C(NCCN1CCC2(CC1)C(=O)NCN2c1ccccc1)c1ccccc1F	1	.	1	5	2	.	.	.
COc1cc2c(cc1OC)-c1c(OC)c(OC)cc3c1[C@H](C2)N(C)CC3	26*	-13	20*	74*	41*	18	10	56*	IN multimer act=2;TR-FRET interf=-8;IN-LEDGF confirm=25*
Cc1cc(N2CCNC[C@H]2C)ccc1N1CC[C@H](O)C1	7	.	-4	-1	-4	.	.	.
Cc1cccc(C(C)c2cnc[nH]2)c1C (centres undefined)	-6	.	2	-4	2	.	.	.
O=C(NCCN1CCC2(CC1)C(=O)NCN2c1ccccc1)c1cccs1	3	.	-2	8	-1	.	.	.
COc1ccc(N2C(=O)/C(=C/c3ccc(C)o3)C(=O)NC2=S)cc1	7	.	-4	10	-4	.	.	.
CC(C)CCNC(=O)c1c(N)n(Cc2ccc3c(c2)OCO3)c2nc3ccccc3nc12	5	2	-7	45*	2	.	.	-6
O=C1C(=O)c2ccccc2-c2ccccc21	-54	44	11	68*	-10	.	.	90*
CNc1ccc2nc3ccccc3[n+](C)c2c1	9	-112	15*	46*	-15	19	20*	32*
NC(=O)c1ccc(N=Cc2c(O)n(Cc3ccco3)c(=O)[nH]c2=O)cc1	57*	12	23*	11	60*	18	22*	.	IN multimer act=12*;TR-FRET interf=-60;IN-LEDGF confirm=50*
Cc1ccc2c(C)c3ccc4ccccc4c3c[n+]2c1	1	.	72*	-6	27*	43*	83*	.
Cc1cc(/C=C2\C(=O)NC(=O)N(Cc3ccccc3)C2=O)c(C)n1-c1ccc(Cl)c(C(=O)O)c1	43*	5	37*	10	92*	72*	29*	.	IN multimer act=5;TR-FRET interf=-25;IN-LEDGF confirm=44*
CCCCNC(=O)c1c(N)n(CCCOC)c2nc3ccccc3nc12	1	4	0	36*	4	.	.	1
CCC1=Nc2cc(C(=O)N3CCC4(CC3)OCCO4)ccc2Sc2ccc(C)cc21	3	0	21*	-8	3	6	1	.
N#CCCC#N	0	.	-4	2	0	.	.	.
C=C(C=O)CC1CC(O)[C@]2(C)OC3CC4OC5C[C@]6(C)O[C@]7(C)CCC8OC9C[C@]%10(C)OC%11C(C)=CC(=O)OC%11CC%10OC9C[C@@H](C)C8OC7CC6O[C@]5(C)C/C=C\C4OC3CC2O1 (some centres undefined)	1	.	2	-2	-3	.	.	.
C=C1[C@@H](C)C2[C@H](Cc3ccccc3)NC(=O)[C@]23[C@H](OC(C)=O)/C=C/[C@@](C)(O)C(=O)[C@@H](C)C/C=C/[C@H]3[C@@H]1O (some centres undefined)	4	.	-3	-9	-1	.	.	.
CNc1ccc2oc(C[C@H]3O[C@@]4(CC[C@H]3C)O[C@H]([C@H](C)C(=O)c3ccc[nH]3)[C@H](C)C[C@H]4C)nc2c1C(=O)O	11	19	-4	29*	-5	.	.	-6
CCN(CC)C(=O)N[C@H]1C[C@@H]2c3cccc4[nH]cc(c34)C[C@H]2N(C)C1	1	-5	-7	2	-6	.	.	.
CCCNC1=C(C)C(=O)C2=C(C1=O)C(COC(N)=O)[C@]1(OC)C3NC3CN21 (some centres undefined)	53*	-41	18*	-1	60*	2	0	.	IN multimer act=19*;TR-FRET interf=-67;IN-LEDGF confirm=63*
C/C(=N\NC(=O)c1ccccc1O)c1c(O)n(Cc2ccccc2)c(=O)[nH]c1=O	2	7	-7	28*	-4	.	.	4
CCCCN1CCN(C(=O)COc2cc(=O)n(C)c3ccccc23)CC1	2	.	4	0	0	.	.	.
SMILES	LEDGF integ inh	HCV core dimer	MBD2 DNA inh	TDP2 inh	UHRF1 MBD2 ctr	UHRF1 DNA bind	MBD2 confirm	TDP2 confirm	others
Nc1c(C(=O)OCC2CCCO2)c2nc3ccccc3nc2n1Cc1cccs1 (centres undefined)	11	2	-7	31*	-8	.	.	7
CCOC(=O)c1c(NS(=O)(=O)c2ccccc2)n(CCCOC)c2nc3ccccc3nc12	20*	7	8	91*	13	.	.	73*
O=C(NC(CCC(O)CO)P(=O)(Oc1ccccc1)Oc1ccccc1)OCc1ccccc1 (centres undefined)	-1	.	0	2	-1	.	.	.
C/C(=N\NC(=O)c1ccncc1)c1c(O)n(Cc2ccccc2)c(=O)[nH]c1=O	1	1	-5	-14	-2	.	.	.
CCN(CC)C(=O)Cn1cc(/C=C2\C(=O)NC(=O)N(c3ccccc3F)C2=O)c2ccccc21	18*	8	2	-2	0	.	.	.	IN multimer act=2;TR-FRET interf=-6;IN-LEDGF confirm=5
O=C1NC(=S)N(c2ccc(F)cc2)C(=O)/C1=C/c1ccco1	.	77*	.	.	.	.	.	.
CC(C)(C)NC(=O)C1CN=C(c2ccccc2)c2cc(Cl)ccc2N1C(=O)C1CCC1 (centres undefined)	-1	.	3	8	-1	.	.	.
CC1(C)CC(=O)C(C2(O)C(=O)NC(=O)NC2=O)=C(O)C1	-1	-13	-5	53*	-8	.	.	50*
COP(=O)(OC)C(C)NC(=O)OCc1ccccc1 (centres undefined)	-2	.	-1	10	4	.	.	.
O=P(OCCCl)(OCCCl)OCCCl	-3	.	4	0	2	.	.	.
C=C1C(=O)C(C)=C2C(=O)N3Cc4[nH]c5ccccc5c4CC3(C(=O)OC)C12 (centres undefined)	3	.	-6	7	-2	.	.	.
COc1ccc(-n2c(Cc3ccccc3)nc3ccccc3c2=O)cc1	-2	1	1	9	-3	.	.	.
